Values after ≈ are worked out from the molar mass of the structure shown. Each block holds one molecule with its values, some of them ahead of it.
Key:
Type in all cases: functional
Staphylococcus aureus = assay: Antibacterial activity against Staphylococcus aureus ATCC 13709 after 24 hrs at 37 degC by CLSI protocol based microdilution method; details: ATCC 13709, 24 h
In short: (§1)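 Macrolide-susceptible strains, broth microdilution MIC per CLSI. Media: Mueller–Hinton broth (MHB) for S. aureus and M. catarrhalis, MHB plus 5% horse serum for streptococci, Haemophilus test medium for H. influenzae. Compounds dissolved in DMF (5 mg/mL stock) and serially twofold diluted in medium over 64 to 0.125 µg/mL. MIC read after 24 h incubation at 37 °C.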

Streptococcus pneumoniae = assay: Antibacterial activity against Streptococcus pneumoniae ATCC […] after 24 hrs at 37 degC by CLSI protocol based microdilution method; in short: as §1
Moraxella catarrhalis = assay: Antibacterial activity against Moraxella catarrhalis ATCC 23246 after 24 hrs at 37 degC by CLSI protocol based microdilution method; details: ATCC 23246, 24 h; in short: as §1
Haemophilus influenzae = assay: Antibacterial activity against Haemophilus influenzae ATCC 49247 after 24 hrs at 37 degC by CLSI protocol based microdilution method; details: ATCC 49247, 24 h; in short: as §1
Streptococcus pyogenes = assay: Antibacterial activity against Streptococcus pyogenes ATCC 700294 after 24 hrs at 37 degC by CLSI protocol based microdilution method; details: ATCC 700294, 24 h; in short: as §1

Structure (SMILES): CC[C@H]1OC(=O)[C@H](C)[C@@H](O[C@H]2C[C@@](C)(OC)[C@@H](O)[C@H](C)O2)[C@H](C)[C@@H](O[C@@H]2O[C@H](C)C[C@H](N(C)C)[C@H]2O)[C@](C)(OC)C[C@@H](C)C(=O)[C@H](C)[C@@H](O)[C@]1(C)O [CLARITHROMYCIN]
- MIC (Staphylococcus aureus): 0.25 µg/mL (≈ 0.334 µM)
- MIC (Streptococcus pneumoniae): < 0.125 µg/mL
- MIC (Moraxella catarrhalis): < 0.125 µg/mL
- MIC (Haemophilus influenzae): 8 µg/mL (≈ 10.7 µM)
- MIC (Streptococcus pyogenes): < 0.125 µg/mL

Structure (SMILES): CC[C@H]1OC(=O)[C@H](C)[C@@H](O[C@H]2C[C@@](C)(OC)[C@@H](O)[C@H](C)O2)[C@H](C)[C@@H](O[C@@H]2O[C@H](C)C[C@H]3[C@H]2OC(=O)N3CC)[C@](C)(OC)C[C@@H](C)C(=O)N[C@H](C)[C@@H](O)[C@]1(C)O
- MIC (Staphylococcus aureus): > 64 µg/mL
- MIC (Streptococcus pneumoniae): > 64 µg/mL
- MIC (Moraxella catarrhalis): > 64 µg/mL
- MIC (Haemophilus influenzae): > 64 µg/mL
- MIC (Streptococcus pyogenes): > 64 µg/mL

Structure (SMILES): CCCN1C(=O)O[C@H]2[C@H](O[C@@H]3[C@@H](C)[C@H](O[C@H]4C[C@@](C)(OC)[C@@H](O)[C@H](C)O4)[C@@H](C)C(=O)O[C@H](CC)[C@@](C)(O)[C@H](O)[C@@H](C)C(=O)[C@H](C)C[C@@]3(C)OC)O[C@H](C)C[C@@H]21
- MIC (Staphylococcus aureus): > 64 µg/mL
- MIC (Streptococcus pneumoniae): > 64 µg/mL
- MIC (Moraxella catarrhalis): > 64 µg/mL
- MIC (Haemophilus influenzae): > 64 µg/mL
- MIC (Streptococcus pyogenes): > 64 µg/mL

Structure (SMILES): C=CCN1C(=O)O[C@H]2[C@H](O[C@@H]3[C@@H](C)[C@H](O[C@H]4C[C@@](C)(OC)[C@@H](O)[C@H](C)O4)[C@@H](C)C(=O)O[C@H](CC)[C@@](C)(O)[C@H](O)[C@@H](C)N(C)C[C@H](C)C[C@@]3(C)O)O[C@H](C)C[C@@H]21
- MIC (Staphylococcus aureus): > 64 µg/mL
- MIC (Streptococcus pneumoniae): > 64 µg/mL
- MIC (Moraxella catarrhalis): > 64 µg/mL
- MIC (Haemophilus influenzae): > 64 µg/mL
- MIC (Streptococcus pyogenes): > 64 µg/mL

The next lines start with the values.

- MIC (Staphylococcus aureus): > 64 µg/mL
- MIC (Streptococcus pneumoniae): > 64 µg/mL
- MIC (Moraxella catarrhalis): > 64 µg/mL
- MIC (Haemophilus influenzae): > 64 µg/mL
- MIC (Streptococcus pyogenes): > 64 µg/mL
Structure (SMILES): CC[C@H]1OC(=O)[C@H](C)[C@@H](O[C@H]2C[C@@](C)(OC)[C@@H](O)[C@H](C)O2)[C@H](C)[C@@H](O[C@@H]2O[C@H](C)C[C@H]3[C@H]2OC(=O)N3Cc2ccccc2)[C@](C)(OC)C[C@@H](C)C(=O)[C@H](C)[C@@H](O)[C@]1(C)O

- MIC (Staphylococcus aureus): > 64 µg/mL
- MIC (Streptococcus pneumoniae): > 64 µg/mL
- MIC (Moraxella catarrhalis): > 64 µg/mL
- MIC (Haemophilus influenzae): > 64 µg/mL
- MIC (Streptococcus pyogenes): > 64 µg/mL
Structure (SMILES): CC[C@H]1OC(=O)[C@H](C)[C@@H](O[C@H]2C[C@@](C)(OC)[C@@H](O)[C@H](C)O2)[C@H](C)[C@@H](O[C@@H]2O[C@H](C)C[C@@H]3NC(=O)O[C@@H]23)[C@](C)(OC)C[C@@H](C)C(=O)[C@H](C)[C@@H](O)[C@]1(C)O

Reference: ChEMBL document CHEMBL2021818, “Novel desosamine-modified 14- and 15-membered macrolides without antibacterial activity” (2012)
